Values after ≈ are worked out from the molar mass of the structure shown. Some results are limits rather than exact numbers.

Series [1] has as its system Acinetobacter baumannii. Briefly: Antibacterial activity against Acinetobacter baumannii AYE assessed as growth inhibition. The class given is functional.
For series [2], the system named is Pseudomonas aeruginosa. Description: Antibacterial activity against Pseudomonas aeruginosa ATCC 27853 assessed as growth inhibition incubated for 18 hrs by broth dilution method. The class given is functional. The following applies: ATCC 27853, 18 h. In short, it runs like this:
(§1)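 Broth microdilution following CA-SFM recommendations. Inoculum was 10^5 CFU in Mueller-Hinton broth with two-fold serial drug dilutions. Plates were incubated 18 h at 37 °C. MIC was the lowest concentration giving complete inhibition of visible growth. Values are means, n = 3.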

The test system of series [3] is Escherichia coli. Briefly: Antibacterial activity against Escherichia coli ATCC 25922 assessed as growth inhibition incubated for 18 hrs by broth dilution method. The class given is functional. The following applies: ATCC 25922, 18 h. A digest of the protocol:
as §1

The test system of series [4] is Klebsiella pneumoniae. Description: Antibacterial activity against Klebsiella pneumoniae ATCC 13443 assessed as growth inhibition. The class given is functional.
The subject of series [5] is Staphylococcus aureus. Description: Antibacterial activity against Staphylococcus aureus ATCC 25923 assessed as growth inhibition incubated for 18 hrs by broth dilution method. The class given is functional. As to conditions: ATCC 25923, 18 h. A digest of the protocol:
as §1

The subject of series [6] is Staphylococcus intermedius. Briefly: Antibacterial activity against Staphylococcus intermedius 1051997 assessed as growth inhibition incubated for 18 hrs by broth dilution method. The class given is functional. The following applies: Staphylococcus intermedius, 1051997, 18 h. A digest of the protocol: as §1
The subject of series [7] is Klebsiella pneumoniae. Description: Antibacterial activity against Klebsiella pneumoniae ATCC 700603 assessed as growth inhibition incubated for 18 hrs by resazurin dye based assay. The class given is functional. As to conditions: Klebsiella pneumoniae, 700603, 18 h. A digest of the protocol: (§2)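 Overnight cultures were diluted 40-fold in MHB and grown 1.5–2 h at 37 °C to mid-log phase. Cells were added at 5×10^5 CFU/mL final to two-fold compound dilutions (0.008–32 μg/mL final), in duplicate, for 18 h at 37 °C. Resazurin (0.001% final) was added for 2 h and MIC read by eye. Means, n = 2.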

For series [8], the system named is Acinetobacter baumannii. Briefly: Antibacterial activity against Acinetobacter baumannii ATCC 19606 assessed as growth inhibition incubated for 18 hrs by resazurin dye based assay. The class given is functional. The following applies: ATCC 19606 = CIP 70.34 = JCM 6841, 18 h. In short, it runs like this: as §2
For series [9], the system named is Candida albicans. Briefly: Antifungal activity against Candida albicans ATCC 90028 assessed as growth inhibition incubated for 36 hrs by resazurin dye based assay. As to conditions: ATCC 90028, 36 h. The class given is functional. In short, it runs like this:
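Yeast was grown 3 days on YPD agar at 30 °C. Colonies were suspended and diluted in YNB broth to 2.5×10^3 CFU/mL, then added to two-fold compound dilutions (0.008–32 μg/mL final), in duplicate. Plates stood 36 h at 35 °C without shaking. Means, n = 2.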

Series [10] deals with Cryptococcus neoformans. Description: Antifungal activity against Cryptococcus neoformans ATCC 208821 assessed as growth inhibition incubated for 36 hrs by resazurin dye based assay. The class given is functional. The following applies: ATCC 208821, 36 h. In short, it runs like this: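 Cryptococcus was grown 3 days on YPD agar at 30 °C, suspended, and diluted in YNB broth to 2.5×10^3 CFU/mL. Cells were exposed to 0.008–32 μg/mL compound (final), in duplicate, for 36 h at 35 °C without shaking. Resazurin (0.006% final) was added for a further 3 h. MIC was read from absorbance at OD570–600. Means, n = 2.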

In series [11] the test system is Pseudomonas aeruginosa. Description: Potentiation of doxycycline-induced antibacterial activity against Pseudomonas aeruginosa ATCC 27853 assessed as concentration required to restore 2 ug/ml doxycycline activity measured after 18 hrs. The class given is functional. In short, it runs like this: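 Inoculum was 5×10^5 CFU in MHB with two-fold serial dilutions of adjuvant plus fixed doxycycline at 2 μg/mL. […] Repeated independently in triplicate.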

Series [12] relates to L6. Description: Cytotoxicity against rat L6 cells measured after 72 hrs by alamar blue assay. The class given is cell-based. As to conditions: L6, 72 h. In short, it runs like this:
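Rat L6 myoblasts, 4×10^4/well in RPMI 1640 with L-glutamine and 10% FBS, received seven 3-fold dilutions (90 to 0.123 μg/mL) for 72 h. Alamar Blue was added for 2 h and fluorescence read at ex 536/em 588 nm. Podophyllotoxin served as reference. Means, n = 2.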

The nature of series [13]: Cytotoxicity against human HEK293 cells measured after 20 hrs by resazurin dye based fluorescence assay. The class given is cell-based. A digest of the protocol:
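HEK293 cells, 5,000/well in DMEM with 10% FBS, were exposed to compound for 20 h at 37 °C, 5% CO2. Resazurin (100 μM final) was added for 3 h, then fluorescence read at ex 560/em 590. Signal was normalised to tamoxifen (74 μg/mL, 0%) and untreated growth (100%), and CC50 came from dose-response fitting. Top dose 32 μg/mL. Means, n = 2.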

Series [14] is described as follows: Hemolytic activity against Sprague-Dawley rat RBC assessed as release of hemoglobin at 50 uM incubated for 1 hr relative to control. The class given is ADME, cell-based, Erythrocyte. The following applies: red blood cells (erythrocytes), read-out: Activity. A digest of the protocol:
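Fresh Sprague-Dawley rat erythrocytes were washed in saline and resuspended at 2% v/v. Cells were incubated with compound in DMSO/PBS for 1 h at 37 °C, then centrifuged at 200 g, and supernatant absorbance read at 540 nm. Results were normalised to DMSO/PBS (0%) and 0.1% Triton X-100 (100%). Single-point testing used 50 μM; HC50 came from 10-point curves. Means of three experiments.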

In the case of `C[C@H]1c2cccc(O)c2C(=O)C2=C(O)[C@]3(O)C(=O)C(C(N)=O)=C(O)[C@@H](N(C)C)[C@@H]3[C@@H](O)[C@@H]21` [DOXYCYCLINE], the MIC in [1] came to 12.5 µM (≈ 5.56 µg/mL); in [2], 90 µM (≈ 40 µg/mL); in [3], 25 µM (≈ 11.1 µg/mL); in series [4], 25 µM (≈ 11.1 µg/mL).

Regarding `CC[C@H]1OC(=O)[C@H](C)[C@@H](O[C@H]2C[C@@](C)(OC)[C@@H](O)[C@H](C)O2)[C@H](C)[C@@H](O[C@@H]2O[C@H](C)C[C@H](N(C)C)[C@H]2O)[C@](C)(O)C[C@@H](C)C(=O)[C@H](C)[C@@H](O)[C@]1(C)O` [ERYTHROMYCIN], the MIC in [1] was 200 µM (≈ 147 µg/mL); in series [2] it was over 200 µM; in series [3], over 200 µM; in [4], over 200 µM.

As to `O=C(NCCCNCCCCNCCCNC(=O)C(=O)c1c[nH]c2cc(Cl)ccc12)C(=O)c1c[nH]c2cc(Cl)ccc12.O=C(O)C(F)(F)F.O=C(O)C(F)(F)F`, the minimal inhibitory concentration (MIC) in series [5] was determined as 6.25 µM; in series [6], 3.12 µM; in [2], 100 µM; in series [3], 50 µM; in [7], 38.1 µM; in series [8], 38.1 µM. The MIC in series [9] turned out to be 38.1 µM; in series [10] it was 4.8 µM. Besides, in [11], the Activity was found to be 6.25 µM. Besides, the half-maximal inhibitory concentration (IC50) in [12] came out at 33.2 µM. Besides, the midpoint of cytotoxicity in series [13], the CC50 at 20 h, lay at 19.1 µM. Moreover, in series [14], the hemolysis at 1 h, 50 µM is 11.6%.

Take `Cc1ccc2[nH]cc(C(=O)C(=O)NCCCNCCCCNCCCNC(=O)C(=O)c3c[nH]c4ccc(C)cc34)c2c1.O=C(O)C(F)(F)F.O=C(O)C(F)(F)F`: the minimum inhibitory concentration (MIC) is 25 µM in [5]; over 200 µM in series [6]; 100 µM in series [2]; 200 µM in series [3]; over 40 µM in series [7]; over 40 µM in [8]. Further, the MIC in series [9] was over 40 µM; in [10] it was 10 µM. In addition, in series [11], the Activity is 6.25 µM. The compound also gave a concentration for half-maximal inhibition (IC50) in [12] of 63.8 µM. In series [13], this compound registered a CC50 at 20 h of over 40 µM. Besides, in series [14], the hemolysis at 1 h, 50 µM stood at 0.3%.

Turning to `N#Cc1ccc2c(C(=O)C(=O)NCCCNCCCCNCCCNC(=O)C(=O)c3c[nH]c4cc(C#N)ccc34)c[nH]c2c1.O=C(O)C(F)(F)F.O=C(O)C(F)(F)F`, the minimal inhibitory concentration (MIC) in series [5] is 100 µM; in series [6], 25 µM; in [2] it was over 200 µM; in series [3], 200 µM; in series [7], over 38.9 µM; in [8] it was over 38.9 µM. For the same compound, the minimal inhibitory concentration (MIC) in series [9] is over 38.9 µM; in [10], 38.9 µM. Moreover, the Activity in series [11] was 50 µM. Also, the IC50 in series [12] came out at 46.9 µM. For the same compound, in series [13], the CC50 at 20 h was over 38.9 µM. Moreover, the hemolysis at 1 h, 50 µM in series [14] worked out at 0%.

For `O=C(NCCCNCCCCNCCCNC(=O)C(=O)c1c[nH]c2ccc(F)cc12)C(=O)c1c[nH]c2ccc(F)cc12.O=C(O)C(F)(F)F.O=C(O)C(F)(F)F`, the MIC in [5] is 25 µM; in [6], 50 µM; in [2] it was 200 µM; in series [3] it was 200 µM; in series [7], over 39.6 µM; in [8] it was over 39.6 µM. Besides, the minimum inhibitory concentration (MIC) is over 39.6 µM in series [9] and 9.9 µM in series [10]. Also, the Activity in [11] was 12.5 µM. In [12], this compound showed a 50% inhibitory concentration (IC50) of 71.1 µM. In [13], this compound showed a CC50 at 20 h of over 39.6 µM. Also, the hemolysis at 1 h, 50 µM in [14] worked out at 0%.

On to `COc1ccc2c(C(=O)C(=O)NCCCNCCCCNCCCNC(=O)C(=O)c3c[nH]c4cc(OC)ccc34)c[nH]c2c1`, for which the minimum inhibitory concentration (MIC) was over 100 µM in series [5]; over 100 µM in series [6]; over 100 µM in series [2]; over 100 µM in [3]; over 38.4 µM in series [7]; over 38.4 µM in [8]. The results for the minimal inhibitory concentration (MIC) in series [9] and in series [10] were over 38.4 µM and 19.2 µM (≈ 11.6 µg/mL), respectively. For the same compound, the Activity in series [11] was determined as 50 µM. Also, the half-maximal inhibitory concentration (IC50) in series [12] was determined as 54 µM. The same compound returned a CC50 at 20 h in series [13] of over 38.4 µM. In series [14], the hemolysis at 1 h, 50 µM stood at 0%.

Turning to `COC(=O)c1ccc2[nH]cc(C(=O)C(=O)NCCCNCCCCNCCCNC(=O)C(=O)c3c[nH]c4ccc(C(=O)OC)cc34)c2c1.O=C(O)C(F)(F)F.O=C(O)C(F)(F)F`, the MIC is 100 µM in series [5]; 6.25 µM in series [6]; 200 µM in series [2]; 200 µM in [3]; over 36 µM in series [7]; over 36 µM in series [8]. For the same compound, the minimum inhibitory concentration (MIC) in series [9] and in series [10] was over 36 µM each time. In series [11], the Activity is 25 µM. Also, the concentration for half-maximal inhibition (IC50) in series [12] worked out at 41.8 µM. Besides, the CC50 at 20 h in series [13] was over 36 µM. Besides, the hemolysis at 1 h, 50 µM in series [14] was found to be 0%.

With `O=C(NCCCNCCCCNCCCNC(=O)C(=O)c1c[nH]c2cc(C(F)(F)F)ccc12)C(=O)c1c[nH]c2cc(C(F)(F)F)ccc12.O=C(O)C(F)(F)F.O=C(O)C(F)(F)F`, the MIC in series [5] was 50 µM; in series [6] it was 50 µM; in series [2], 200 µM; in series [3], 100 µM; in series [7] it was 35.2 µM; in series [8], over 35.2 µM. The minimal inhibitory concentration (MIC) stood at 35.2 µM in series [9] and 4.4 µM in [10]. Besides, the Activity in [11] came to 100 µM. Also, in series [12], the IC50 was 31.4 µM. In series [13], this compound showed a 50% cytotoxic concentration (CC50) at 20 h of 3.36 µM. Besides, the hemolysis at 1 h, 50 µM in series [14] came to 3.2%.

Consider `O=C(N[C@H](CO)[C@H](O)c1ccc([N+](=O)[O-])cc1)C(Cl)Cl` [CHLORAMPHENICOL], for which the MIC in [1] was over 200 µM; in [5], 1.5 to 3 µM (≈ 0.485 to 0.969 µg/mL); in series [6], 3 to 6 µM (≈ 0.969 to 1.94 µg/mL); in series [2], over 200 µM; in [3], over 200 µM; in [4], 50 µM (≈ 16.2 µg/mL).

As to `CCn1cc(C(=O)O)c(=O)c2ccc(C)nc21` [NALIDIXIC ACID], the MIC in [1] is over 200 µM; in [2], over 200 µM; in series [3] it was over 200 µM; in series [4], 100 µM (≈ 23.2 µg/mL).
